# Compound activity: PubChem, several laboratories
# Lmaj promast – inhibitors of Leishmania major promastigote growth; Leishmania major promastigotes, resazurin fluorescence viability; inhibition, % at 10 µM; AID 1063; 200,000 compounds, 9% hits; in the data active = inhibition above about 50%;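 note: promastigotes grown with compound for 44 hours at 28 °C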
# HSF-1 act – increases HSF-1 driven luciferase reporter signal; NIH3T3-HGL HSF-1 luciferase reporter, MG132, 8 h; 100% = twice DMSO control signal; activation, % at 9 µM; 300,000 compounds, 1.7% hits;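 active = mean replicate activation of at least 50% with a set share of replicates each reaching 50%; inconclusive = only one of those two conditions met; inactive = mean below 50% and too few replicates reaching it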;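 note: 0% = median of the neutral control wells and 100% = twice that signal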
# HSF1 inhib – HSF1 inhibition. 300,000 compounds, 0.77% hits. activity change, negative = inhibition, % at 7.5 µM (by protocol). AID 2098. NIH3T3-HGL HSE-luciferase, MG132-induced, luminescence 8 h; active compounds read low;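 active = more than half of replicate wells show activity change below -50%, luminescence cut by over half; inconclusive = some wells, but at most half, below -50%; inactive = no replicate well below -50%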;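 note: luciferase reports HSF-1 transcriptional activity via heat shock element; 0% = median of DMSO wells and -100% = zero luminescence signal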
# T cruzi inh – T. cruzi replication inhibition; T. cruzi beta-gal in NIH3T3, luminescence, 90 h; inhibition, % (concentration not given with the values); 300,000 compounds, 1.4% hits;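 active = mean inhibition across valid replicates above about 55%, limit read from the data; inconclusive = mean below that limit but half or more replicates reach it; inactive = mean below it, under half of replicates reach it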;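 note: signal also drops with host cell toxicity which is not excluded here; 0% = plate median of DMSO wells and 100% = zero luminescence signal; higher percent means less beta-gal luminescence so fewer parasites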
#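 System: Mouse NIH/3T3 fibroblasts infected with β-gal-expressing T. cruzi Tulahuen C4 | Quantity: NIH/3T3 cells, 5,000 per well | Reagent: 5000 reporter trypomastigotes per well | Dosing: Compound pinned at 50 nL/well, DMSO | Schedule: 3 h host attachment, then at least 90 h co-culture | Detection: GalScreen luminescence, 60 min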
# Hsp70 activator – switches on Hsp70 transcription; activation, % at 10 µM; 200,000 compounds, 0.04% hits; HeLa Hsp70 promoter luciferase reporter, luminescence; scaled: vehicle 0, proteasome-inhibitor control 100%;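 active = activation above the mean across all tested compounds plus 3 SD, cutoff set per campaign, cut at about 5.5% in these data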;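 note: 100% = MG132 at 30 µM as the positive control and 0% = DMSO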
# * marks the source's active call; other numbers are inactive results; u = inconclusive; x = not tested or not shown. Shown is part of a subset that was picked to be rich in hits.
SMILES,Lmaj promast,HSF-1 act,HSF1 inhib,T cruzi inh,Hsp70 activator
COc1ccc(Nc2nc(N)c([N+](=O)[O-])c(N3CCCC3)n2)cc1,x,25,-2,-13,x
CCN(CC)CCSc1nc(O)c(Cc2ccccc2)c(=O)n1-c1ccccc1,-3,6,-1,-2,0
CNC(=S)N1CCN(S(=O)(=O)c2ccc3ccccc3c2)CC1,x,6,7,4,x
CC(=O)c1cc2c(cc1NC(=O)CN1Cc3ccccc3C1=O)OCO2,x,0,-2,8,x
CCOc1ccc(N(CC(=O)N2CCCC2)S(=O)(=O)c2ccc(F)cc2)cc1,x,34,-2,-2,x
O=C(C1=C[C@@H](c2csc3ccccc23)C[C@@H](OCc2ccc(CO)cc2)O1)N1CCN(Cc2ccc3c(c2)OCO3)CC1,73*,6,1,22,0
CCNC(=S)/N=C(\N)Nc1nc(C)c2cc(C)ccc2n1,81*,45,24,15,0
COCCCN(C(=S)Nc1cc(C)cc(C)c1)C(C)c1ccncc1 (stereo not given),82*,12,-9,-13,0
CC1(C)CC(=O)C2=C(C1)N1C(=C(C#N)C2c2ccc(Cl)cc2)N=C(N)c2ccccc21 (stereo not given),66*,76*,54,44,0
COC(=O)c1ccc(CSc2nc3c(c(=O)n2-c2ccc(Br)cc2)SCC3)o1,98*,14,14,u,0
O=C(NCCC1=CCCCC1)c1ccc2c(c1)N(Cc1ccccc1)C(=O)CS2,33,27,20,56*,0
Cc1ccc(S(=O)(=O)NCc2ccc(N3CCN(C(=O)OC(C)(C)C)CC3)cc2)cc1,x,6,-5,33,x
O=[N+]([O-])c1ccc(CN2CCN(Cc3c[nH]c4ccccc34)CC2)cc1,83*,-4,-5,56*,0
CC(=O)N1CCc2c(sc3c2c(=O)n(-c2ccccc2)c(=O)n3Cc2ccccc2Cl)C1,98*,-2,3,15,0
CCOC(=O)c1c(NC(=S)Nc2ccccc2)sc2c1CCN(CCc1ccccc1)C2,79*,x,x,x,0
O=C(CN1C(=O)c2ccccc2S1(=O)=O)NCc1c(F)cccc1F,x,0,-3,-6,x
CC1CCCN(CCCOc2ccc([N+](=O)[O-])cc2)C1 (stereo not given),89*,-16,-5,22,0
Cc1ccc(Nc2cc(C)c3c(O)cccc3n2)cc1C,x,-57,-56*,66*,x
CC(C)(C)n1nnnc1SCC(=O)Nc1nn(-c2ccccc2)nc1C(N)=O,4,x,x,x,0
Cn1c(-c2ccc3c(c2)OCO3)cnc1NCc1cccc(O)c1,63*,8,2,-16,0
Cc1sc2ncnc(N3CCC(C(=O)N(C)CC(=O)Nc4ccc(Cl)c(C(F)(F)F)c4)CC3)c2c1C,x,-9,-8,58*,x
CSc1ccc(C2NN=C(c3ccccc3)S2)cc1 (stereo not given),x,-27,-28,-18,x
CCCc1[nH]nc2c1C(c1ccc(O)c(OC)c1)C(C#N)=C(N)O2 (stereo not given),80*,x,x,3,0
O=C(CNC(=O)c1ccccc1Br)N/N=C/c1cc(Br)ccc1O,58*,12,-4,46,0
Cc1c(C(c2ccccc2)c2c(C)n(C)n(-c3ccccc3)c2=O)c(=O)n(-c2ccccc2)n1C,x,2,2,-4,x
SMILES,Lmaj promast,HSF-1 act,HSF1 inhib,T cruzi inh,Hsp70 activator
COc1ccc(/C=N/NC(=O)CN2CCSCC2)c(OC)c1,-2,-15,-5,-4,0
Cc1ccc(CNC(=O)C2CCC(=O)N(Cc3ccc(Cl)cc3)C2)cc1F (stereo not given),x,56*,16,-11,x
CSc1ccc(CNc2ccccn2)cc1,12,22,14,23,1
O=S(=O)(c1ccc(NC(=S)NCc2ccco2)cc1)N1CCCC1,52*,1,12,-2,-1
O=C(NCCCN1CCCC1)C1CCN(C(=O)c2cc3sccc3n2Cc2ccc(F)cc2)CC1,93*,15,7,55*,0
CC(=O)c1ccc(N2CCN(C(=O)Nc3ccc(F)cc3)CC2)cc1,29,-25,-5,-10,0
Cc1ccc(S(=O)(=O)N2CCC(C(N)=O)CC2)cc1[N+](=O)[O-],x,-41,-22,-2,x
CC(C)(C)c1ccc(/C=N/Nc2ccc(C(=O)O)cc2)cc1,-13,-87,-86*,7,0
CCN(CC)CCCNc1nc(-c2ccccc2)nc2ccccc12,72*,12,3,11,0
Cc1ccc(-c2nnc(CSc3nnc(COc4ccccc4)n3-c3ccccc3)o2)cc1,41,19,8,16,0
Cc1cc(NC(=O)CCCn2nc(C)c([N+](=O)[O-])c2C)no1,-5,-14,0,3,0
